Test results: ChEMBL document CHEMBL1671680, “Pradimicin S, a highly soluble nonpeptidic small-size carbohydrate-binding antibiotic, is an anti-HIV drug lead for both microbicidal and systemic use” (Antimicrob Agents Chemother, 2010)
Values after ≈ are worked out from the molar mass of the structure shown. Active and inactive are the calls of the source. The rule behind the calls is not given here.

Key:
[1] = system: PBMC; experiment: Immunostimulatory activity against human PBMC assessed as suppression of IL-4 production at 21 uM after 72 hrs; type: functional
Method in brief: (§1)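 Unstimulated PBMCs and PHA-blasts from three donors, in three independent experiments, cultured with test compound at 20 μg/ml (21 or 22 μM). Supernatants collected after 72 h. The cytokine profile was read on a Bio-Plex 27-plex human cytokine bead immunoassay, using beads coupled to cytokine-specific monoclonal antibodies and run per the kit instructions.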

[2] = Binding affinity to HIV-1 HXB2 gp41 assessed as dissociation rate constant after 6 mins by SPR analysis in presence of 10 mM CaCl2; set-up: species or system Human immunodeficiency virus 1
[3] = system: Human immunodeficiency virus 1; experiment: Ratio of EC90 to EC50 for R5 tropic HIV-1 clade G isolate BCF-DIOUM infected in human PBMC; type: functional
Method in brief: (§2)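 PBMCs from healthy donors were PHA-stimulated (2 μg/ml, 3 days, 37°C), then seeded at 0.5 × 10^6 per well with compound dilutions in RPMI 1640 with 10% FCS and IL-2 (25 U/ml). Virus was added at 250 pg p24 or p27/ml final. On day 12, supernatant HIV-1 p24 or HIV-2 p27 was measured by ELISA, giving EC50 and EC90.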

[4] = system: PBMC; experiment: Immunostimulatory activity against human PBMC assessed as MIP-1beta production at 22 uM after 72 hrs; type: functional, cell-based; method in brief: as §1
[5] = system: PBMC; experiment: Immunostimulatory activity against human PBMC assessed as IL-6 production at 21 uM after 72 hrs; type: functional, cell-based; method in brief: as §1
[6] = system: PBMC; experiment: Immunostimulatory activity against human PBMC assessed as suppression of PDGF production at 22 uM after 72 hrs; type: functional
[7] = Binding affinity to HIV-1 HXB2 gp41 after 6 mins by SPR analysis in presence of 10 mM CaCl2; set-up: species or system Human immunodeficiency virus 1
[8] = system: PBMC; experiment: Immunostimulatory activity against human PBMC assessed as IL-4 production at 22 uM after 72 hrs; type: functional, cell-based; method in brief: as §1
[9] = system: Human immunodeficiency virus 1; experiment: Antiviral activity against R5 tropic HIV-1 Bal infected in human Raji cells expressing DC-SIGN gene assessed as inhibition of virus capture by Raji cells after 60 mins by ELISA; type: functional, organism-based; details: Human immunodeficiency virus 1, Bal, 1 h
[10] = system: PBMC; experiment: Immunostimulatory activity against human PBMC assessed as TNF-alpha production at 21 uM after 72 hrs; type: functional, cell-based; method in brief: as §1
[11] = system: Human immunodeficiency virus 1; experiment: Antiviral activity against HIV-1 3B infected in human HUT78 cells assessed as prevention of syncytium formation between persistently HIV-1 3B-infected HUT-78 cells and uninfected SupT1 cells compound preexposed to high temperature after 3 to 4 days by ELISA; type: functional, organism-based; details: SUP-T1
[12] = system: PBMC; experiment: Immunostimulatory activity against human PBMC assessed as MCP-1 production at 21 uM after 72 hrs; type: functional, cell-based; method in brief: as §1
[13] = system: PBMC; experiment: Immunostimulatory activity against human PBMC assessed as FGF production at 22 uM after 72 hrs; type: functional, cell-based
[14] = system: Human immunodeficiency virus 1; experiment: Antiviral activity against X4 tropic HIV-1 3B infected in human Raji cells expressing DC-SIGN gene assessed as inhibition of virus capture by Raji cells after 60 mins by ELISA; type: functional, organism-based; details: Human immunodeficiency virus 1, 3B, 1 h
[15] = system: PBMC; experiment: Immunostimulatory activity against human PBMC assessed as IL-10 production at 22 uM after 72 hrs; type: functional, cell-based
[16] = Cytotoxicity against human PBMC cells after 3 to 4 days; type: cell-based
[17] = system: PBMC; experiment: Immunostimulatory activity against human PBMC assessed as suppression of IL-4 production at 22 uM after 72 hrs; type: functional; method in brief: as §1
[18] = system: PBMC; experiment: Immunostimulatory activity against human PBMC assessed as suppression of IL-2 production at 21 uM after 72 hrs; type: functional; method in brief: as §1
[19] = system: PBMC; experiment: Immunostimulatory activity against human PBMC assessed as suppression of G-CSF production at 22 uM after 72 hrs; type: functional; method in brief: as §1
[20] = system: PBMC; experiment: Immunostimulatory activity against human PBMC assessed as suppression of IL-15 production at 22 uM after 72 hrs; type: functional; method in brief: as §1
[21] = system: Human immunodeficiency virus 1; experiment: Antiviral activity against X4 tropic HIV-1 3B infected in human PBMC assessed as inhibition of viral replication […] by ELISA; type: functional, organism-based; details: Human immunodeficiency virus 1, 3B
Method in brief: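 PBMCs from healthy donors were stimulated with PHA (2 μg/ml) for 3 days, then seeded at 0.5 × 10^6 cells/well in RPMI 1640 with 10% FCS, IL-2 (25 U/ml) and compound. Virus was added at a final 250 pg p24/ml. Supernatant was taken at day 12 for p24 antigen ELISA.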

[22] = Aqueous solubility of the compound; type: physicochemical; details: aqueous medium; read-out: Activity
[23] = system: PBMC; experiment: Immunostimulatory activity against human PBMC assessed as IL-2 production at 21 uM after 72 hrs; type: functional, cell-based; method in brief: as §1
[24] = system: Human immunodeficiency virus 1; experiment: Ratio of EC90 to EC50 for R5 tropic HIV-1 clade B isolate US2 infected in human PBMC; type: functional; method in brief: as §2
[25] = Aqueous solubility of the compound at physiological pH; type: physicochemical; details: aqueous medium
[26] = Cytotoxicity against human HeLa cells after 3 to 4 days; type: cell-based
Method in brief: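 Cells seeded at 20,000–75,000 per well with compound dilutions, incubated 3–4 days at 37°C, and counted on a Coulter particle counter; CC50 is the concentration inhibiting proliferation by 50%.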

[27] = system: PBMC; experiment: Immunostimulatory activity against human PBMC assessed as eotoxin production at 21 uM after 72 hrs; type: functional, cell-based
Method in brief: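 In three independent experiments, PBMCs and PHA-blasts from three donors were cultured with compound for 72 h. Supernatants were analysed with a bead-based 27-plex human cytokine immunoassay covering interleukins, chemokines, growth factors, IFN-γ and TNF-α.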

[28] = Cytotoxicity against human MT4 cells after 7 days by trypan blue staining; type: cell-based
[29] = system: PBMC; experiment: Immunostimulatory activity against human PBMC assessed as IL-6 production at 22 uM after 72 hrs; type: functional, cell-based; method in brief: as §1
[30] = system: Human immunodeficiency virus 1; experiment: Ratio of EC90 to EC50 for X4 tropic HIV-1 group O isolate BCF06 infected in human PBMC; type: functional; method in brief: as §2
[31] = system: PBMC; experiment: Immunostimulatory activity against human PBMC assessed as GM-CSF production at 22 uM after 72 hrs; type: functional, cell-based
[32] = system: PBMC; experiment: Cytotoxicity against human PBMC cells at 50 uM after 7 days; type: cell-based; details: 168 h
[33] = system: PBMC; experiment: Immunostimulatory activity against human PBMC assessed as suppression of IL-15 production at 21 uM after 72 hrs; type: functional; method in brief: as §1
[34] = system: Human immunodeficiency virus 1; experiment: Ratio of KD for HIV-1 HXB2 gp41 to KD for HIV-1 3B gp120
Method in brief: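 SPR was run at 25°C. HIV-1 IIIB gp120 (CHO-derived, 122 RU) and HXB2 gp41 (Pichia-derived, 58 RU) were amine-coupled to a CM5 chip. Compound (2.5–40 μM, 2-fold steps) in HBS-P pH 7.4 with 10 mM CaCl2 was injected for 2 min at 45 μl/min, and dissociation was followed for 6 min. Apparent ka, kd and KD came from a 1:1 model fit of the three lowest concentrations.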

[35] = Chemical stability of the compound in 7mM sodium phosphate buffer after 4 days by HPLC at pH 4; type: physicochemical; details: pH 4, 96 h
Method in brief: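 1 mM compound held 4 days in PBS at 50°C, or in 7 mM sodium phosphate pH 4.0 at room temperature; then analysed by reverse-phase HPLC (phosphate/heptanesulfonate pH 3.2 buffer–acetonitrile gradient, 1 ml/min).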

For CN[C@@H]1[C@H](O[C@@H]2OC[C@@H](O)[C@H](O)[C@H]2O)[C@@H](O)[C@H](O[C@H]2c3cc(C)c(C(=O)N[C@H](C)C(=O)O)c(O)c3-c3c(cc4c(c3O)C(=O)c3cc(OC)cc(O)c3C4=O)[C@@H]2O)O[C@@H]1C [PRADIMICIN A], the “fold change (FC)” value [1] was 2, the Kd [2] was 2.91 ×10⁻² /s and the Ratio [3] was 2. For the same compound, the Activity [4] was “inactive”, the Activity [5] was “inactive” and the “fold change (FC)” value [6] was 2. For the same compound, the Kd [7] was 14.9 µM, the Activity [8] was “inactive” and the IC50 [9] was 17 µM. For the same compound, the Activity [10] was “inactive”, the Activity [11] was “Active” and the Activity [12] was “inactive”. For the same compound, the Activity [13] was “inactive”, the IC50 [14] was 3.5 µM and the Activity [15] was “inactive”. For the same compound, the CC50 [16] was > 50 µM, the “fold change (FC)” value [17] was 2 and the fold change (FC) [18] was 4. The “fold change (FC)” value [19] was 2, the “fold change (FC)” value [20] was 2 and the EC50 [21] was 2.6 µM. The solubility [22] was 50 µM (≈ 42 µg/mL), the Activity [23] was “inactive” and the Ratio [24] was 2. For the same compound, the solubility [25] was > 20 µM, the CC50 [26] was > 50 µM and the Activity [27] was “inactive”. The CC50 at 168 h [28] was > 50 µM, the Activity [29] was “inactive” and the Ratio [30] was 2. For the same compound, the Activity [31] was “inactive”, the Activity [32] was > 95% and the “fold change (FC)” value [33] was 2.
With CN[C@@H]1[C@H](O[C@@H]2O[C@H](CO)[C@@H](O)[C@H](OS(=O)(=O)O)[C@H]2O)[C@@H](O)[C@H](O[C@H]2c3cc(C)c(C(=O)N[C@H](C)C(=O)O)c(O)c3-c3c(cc4c(c3O)C(=O)c3cc(OC)cc(O)c3C4=O)[C@@H]2O)O[C@@H]1C [PRADIMICIN S] the “fold change (FC)” value [1] was 2, the Kd [2] was 2.71 ×10⁻² /s and the Ratio [3] was 2. For the same compound, the Activity [4] was “inactive”, the Activity [5] was “inactive” and the “fold change (FC)” value [6] was 2. The Kd [7] was 9.93 µM, the Activity [8] was “inactive” and the IC50 [9] was 21 µM. The Activity [10] was “inactive”, the Activity [11] was “Active” and the Activity [12] was “inactive”. For the same compound, the Activity [13] was “inactive”, the IC50 [14] was 11 µM and the Activity [15] was “inactive”. For the same compound, the CC50 [16] was > 230 µM, the “fold change (FC)” value [17] was 2 and the Ratio [34] was 30. The fold change (FC) [18] was 4, the “fold change (FC)” value [19] was 2 and the “fold change (FC)” value [20] was 2. For the same compound, the EC50 [21] was 8.5 µM, the Activity [23] was “inactive” and the Ratio [24] was 2. For the same compound, the CC50 [26] was > 230 µM, the Stability [35] was “Stable” and the Activity [27] was “inactive”. The Activity [29] was “inactive”, the Ratio [30] was 2 and the Activity [31] was “inactive”. For the same compound, the “fold change (FC)” value [33] was 2.
